High-throughput results as filed in PubChem.
pPAFAH inh: pPAFAH (human) enzyme inhibition. hit rate 1.5% among 330,000. Q13093. recombinant pPAFAH, FP-rhodamine probe fluorescence polarization. inhibition, % at 3.39 µM;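 active = inhibition above the mean inhibition across the screen plus 3 SD, cut at about 25% in these data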;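 also: inhibitors block binding of the rhodamine activity-based probe so polarization drops; 0% = enzyme with DMSO and 100% = wells lacking pPAFAH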
Target sequence (Q13093 whole entry, looked up): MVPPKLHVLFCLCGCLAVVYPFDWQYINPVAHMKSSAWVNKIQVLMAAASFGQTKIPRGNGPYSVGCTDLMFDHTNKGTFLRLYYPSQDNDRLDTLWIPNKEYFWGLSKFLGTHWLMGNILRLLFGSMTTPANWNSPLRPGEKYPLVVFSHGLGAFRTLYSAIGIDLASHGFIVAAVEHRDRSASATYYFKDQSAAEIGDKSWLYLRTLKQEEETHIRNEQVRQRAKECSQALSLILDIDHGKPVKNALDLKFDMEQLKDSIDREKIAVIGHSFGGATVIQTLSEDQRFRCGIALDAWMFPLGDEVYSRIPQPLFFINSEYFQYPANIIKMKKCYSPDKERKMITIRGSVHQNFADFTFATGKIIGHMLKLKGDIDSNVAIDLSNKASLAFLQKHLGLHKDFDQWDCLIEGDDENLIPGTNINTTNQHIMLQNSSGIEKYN
ASAP1 GAP inh: inhibitors of human ASAP1 ArfGAP activity; ASAP1-stimulated ARF1 GTP hydrolysis, GDP FP detection; inhibition, % at 16.5 µM; hit rate 0.19% among 360,000; Q9ULH1; in the data active = inhibition above about 25%;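 also: 0% = vehicle with enzyme and substrate and 100% = no enzyme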
PAFAH1B3 inh: blocks human PAF acetylhydrolase 1B catalytic subunit 3 | hit rate 0.28% among 340,000 | inhibition, % at 3.39 µM | AID 492972 | recombinant PAFAH1B3, FP-rhodamine probe, fluorescence polarization | Q15102;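 active = inhibition above the screen-wide average of all tested compounds plus 3 SD, cut at about 25% in these data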;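 also: 0% = enzyme with DMSO only and 100% = wells lacking PAFAH1B3 protein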
Target sequence (Q15102 whole entry, looked up): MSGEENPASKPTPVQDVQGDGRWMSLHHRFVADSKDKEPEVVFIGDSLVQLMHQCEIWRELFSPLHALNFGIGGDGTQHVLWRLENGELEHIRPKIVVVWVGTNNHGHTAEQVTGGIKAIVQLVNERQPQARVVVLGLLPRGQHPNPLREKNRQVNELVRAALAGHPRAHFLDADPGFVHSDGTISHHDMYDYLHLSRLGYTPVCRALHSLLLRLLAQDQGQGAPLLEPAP
ARFGAP1 inhibitor: inhibits rat ARF GTPase activating protein 1; Q62848; Arfgap1-stimulated ARF1 GTP hydrolysis, GDP FP detection; inhibition, % at 16.5 µM; hit rate 0.26% among 360,000;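 active = inhibition above a per-plate limit, mean inhibition of low control wells plus 3 SD, cut at about 25% in these data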;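 also: 0% = DMSO wells with enzyme and 100% = wells lacking Arfgap1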
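System: truncated rat Arfgap1 GAP domain / Medium: HEPES-based buffer, pH 7.5 / Also added: N-terminally truncated human ARF1-GTP substrate / Incubation: enzyme reaction 120 min at 25 °C after 20 min preincubation / Measured by: FP of antibody-bound GDP Alexa 633 tracer, ex 620/em 688 nm / Replicates: singlicate, each compound tested once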
PAFAH2 FP inh: PAFAH2 (human) inhibition. recombinant PAFAH2, FP-rhodamine activity probe, fluorescence polarization. AID 492956. hit rate 0.99% among 340,000. inhibition, % at 3.39 µM;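 active = inhibition above the mean over all tested compounds plus 3 SD, cut at about 30% in these data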;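 also: inhibitors block probe labeling of enzyme so polarization drops; 0% = enzyme with DMSO and 100% = wells lacking PAFAH2 protein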
PAFAH1B2 FP inh: blocks human PAF acetylhydrolase 1b catalytic subunit 2; P68402; hit rate 1.2% among 340,000; recombinant PAFAH1B2, FP-rhodamine activity probe, fluorescence polarization; inhibition, % at 3.39 µM;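 active = inhibition above the mean of all tested compounds plus 3 SD, cut at about 24% in these data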;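 also: 0% = enzyme with DMSO and 100% = wells lacking PAFAH1B2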
The depositor's hits bear a star; . = no result shown; ! = a repeat was not active. Sampled rows, rich in hits. Any-hit rate of the full collection: about 2.7%.

SMILES | pPAFAH inh | ASAP1 GAP inh | PAFAH1B3 inh | ARFGAP1 inhibitor | PAFAH2 FP inh | PAFAH1B2 FP inh
COc1ccc(NC(=O)c2ccccc2NS(=O)(=O)c2ccc(C)cc2)c([N+](=O)[O-])c1 | 16 | 16 | 10 | -5 | 13 | -1
NC(=O)c1c(NC(=O)CSc2nnc(-c3ccco3)n2-c2ccccc2)sc2c1CCC2 | 33* | -6 | -6 | -8 | 11 | -3
CCC(C)Sc1cc(-c2nc3ccc(C)cn3c2NCc2ccccc2)ccc1OC (stereo not given) | 23 | -7 | 15 | -7 | 21 | 5
O=C(O)c1nccnc1C(=O)Nc1ccc(Cl)cn1 | 6 | 7 | 5 | 3 | 5 | 3
COCCOc1cc(NC(=O)c2ccccc2)c(Cl)cc1Cl | 2 | 1 | 7 | -10 | 8 | 6
COCCc1nnc(NC(=O)C23CC4CC(CC(C4)C2)C3)s1 | 3 | -4 | 9 | -2 | 2 | 15
O=C(O)c1cc2cc(Cl)cc(Cl)c2oc1=O | 27* | -5 | -5 | 1 | 11 | -1
CN1CCCCC(NC(=O)c2ccc(F)cc2)C1=O (stereo not given) | . | -12 | . | 7 | . | .
O=C(NCc1ccccc1)[C@@H]1CCCN1C(=O)[C@H]1CCCN1C(=O)c1ccc(F)cc1F | . | -7 | . | -4 | . | .
Brc1ccccc1C1Cc2nnccc2CN1 (stereo not given) | . | -8 | . | 17 | . | .
CC(=O)NCc1ccc(C(=O)COC(=O)COc2ccc(Cl)c(C)c2)s1 | 27* | 5 | 6 | -6 | 4 | 5
Cc1csc(SCC(=O)NCCc2ccc(Cl)cc2)n1 | 7 | 7 | 9 | 10 | 4 | 32*
CC(C)CC(NC(=O)OCc1ccccc1)C(=O)NCC(=O)NCC(=O)OCc1ccccc1 (stereo not given) | . | 4 | . | -6 | . | .
CN1CCc2cccc3c2[C@H]1Cc1ccc(O)c(O)c1-3 | 25*! | 3 | 7 | 6 | 8 | 0
O=C(COC(=O)Cc1ccsc1)NNC(=O)c1ccccc1 | 26* | -6 | 3 | -4 | -3 | 3
Cc1cc(C)nc(NNS(=O)(=O)c2ccc(Cl)cc2)n1 | 1 | 7 | 10 | -4 | 10 | 26*
Nc1ccccc1-c1nc2ccccc2[nH]c1=O | . | 3 | 4 | 2 | 0 | -4
CC(=O)N1CCC(C(=O)Nc2cc(S(=O)(=O)N3CCCCC3)ccc2C)CC1 | . | 1 | . | 4 | . | .
Cc1nn(-c2ccccc2)c(C)c1/C=N/NC(=O)c1cc(C(C)(C)C)[nH]n1 | 3 | 3 | 0 | -4 | 9 | 9
CC(=O)NC(CCS(C)(=O)=O)C(=O)Nc1ccc(Cl)c(Cl)c1 (stereo not given) | 27* | -6 | -6 | 12 | 1 | -1
CC(C)OC(=O)C(C)Oc1ccc(C(=O)NCCc2ccccc2)cc1 (stereo not given) | 2 | 8 | -3 | 10 | -1 | 1
CC(NC(=O)CN1C(=O)NC(Cc2ccccc2)(Cc2ccccc2)C1=O)C12CC3CC(CC(C3)C1)C2 (stereo not given) | 7 | -4 | -3 | 0 | 10 | 72*
O=C(CSCCO)Nc1cccc(C(F)(F)F)c1 | 10 | -8 | 7 | -9 | 2 | -1
CCSc1n[nH]c2nc3c(c(=O)n12)C1(CCCCC1)Cc1ccccc1-3 | 4 | 5 | 3 | -5 | 58* | 82*
O=C(N[C@@H](Cc1cccnc1)C(=O)N1CCC[C@H]1C(=O)NC1CCCC1)c1ccccc1 | . | 0 | . | -12 | . | .
SMILES | pPAFAH inh | ASAP1 GAP inh | PAFAH1B3 inh | ARFGAP1 inhibitor | PAFAH2 FP inh | PAFAH1B2 FP inh
O=S(=O)(NC(=NCCc1ccc(Cl)cc1)c1ccccc1Cl)c1cccs1 | 3 | -2 | -1 | -10 | 15 | 47*
CCCCCc1ccc2cc(C#N)ccc2n1 | . | -2 | . | -10 | . | .
N#CC1=C(SCc2ccccc2)NC(=O)CC1c1ccc(O)cc1 (stereo not given) | 26* | 14 | -10 | 10 | 1 | 7
Cc1cc(SCC(=O)N/N=C/c2ccc(O)c(O)c2)c(C)cc1Br | 26* | 12 | 23 | 7 | -8 | 3
Cc1ccc(SCC(=O)OCC(=O)NCCc2ccccc2)cc1 | 28* | 2 | 9 | -13 | 4 | 50*
Nc1c(-c2cccc(Cl)c2)cnn1-c1ccccc1 | 8 | 5 | -3 | 7 | 2 | 3
Fc1ccc(-c2c[nH]c(=S)n2Cc2ccccc2)cc1 | -1 | -4 | 8 | -5 | 4 | 27*
CCOc1ccccc1C(=O)NCC(=O)NNC(=O)c1cccc(S(=O)(=O)Nc2ccc(OC)cc2)c1 | 26* | -9 | 7 | 4 | 4 | 5
Cc1cc(O)c(CN(C)C)c2c1C(=O)/C(=C/c1ccco1)O2 | 14 | -1 | 18 | 1 | 3 | 2
COC(=O)C1C2C=CC3(CN(CCc4ccccc4)C(=O)C13)O2 (stereo not given) | 2 | -12 | 0 | 4 | -4 | 0
CC(C)Cn1c(SCC(=O)N(C)c2c(N)n(Cc3ccccc3)c(=O)[nH]c2=O)nc2ccccc21 | 3 | -1 | 5 | 1 | 2 | 1
CCCS(=O)(=O)c1c(S(=O)(=O)CCC)c2c(C(N)=O)cccn2c1C(=O)c1ccc(F)cc1 | 0 | -15 | 8 | 0 | 0 | 3
COC(=O)N/N=C/c1cc(N=Nc2ccccc2)ccc1O | 11 | -5 | 8 | 8 | 8 | 6
COC(=O)[C@H]1[C@@H](O)[C@@]2(O)c3c(OC)cc(OC)cc3O[C@@]2(c2ccc(OC)cc2)[C@@H]1c1ccc(F)cc1 | . | 1 | . | 1 | . | .
O/N=C/c1ccc2ccccc2c1 | 0 | -18 | 5 | -1 | -1 | 50*
CCc1ccc(-c2cc(C(=O)Nn3cnnc3)c3ccccc3n2)cc1 | -4 | -6 | 5 | -1 | -5 | 72*
Cc1nc(N2CCCCC2)sc1C(=O)c1ccc(SCCO)c([N+](=O)[O-])c1 | 27* | 5 | 6 | 5 | 1 | 2
CN(C)S(=O)(=O)c1cccc(COC(=O)c2ccc(Cl)cc2O)c1 | 11 | 12 | 0 | 0 | 2 | 4
CCc1ccc(C(=O)/C=C2\Sc3ccccc3NC2=O)cc1 | 17 | 7 | 5 | 12 | 36* | 4
Cc1ccc(CSc2nc(N)cc(=O)[nH]2)cc1 | 2 | 3 | -8 | 3 | -10 | 25*
NC(=O)c1ccc(NC(=O)COC(=O)c2ccc(Br)c(S(=O)(=O)N3CCOCC3)c2)cc1 | . | 10 | 1 | 2 | 5 | 1
